# System: Influenza B virus
# Assay: Antiviral activity against influenza B virus infected in dog MDCK cells assessed as reduction in virus-induced cytopathic effect incubated for 3 to 6 days by light microscopic analysis
# Type: functional, organism-based
# Conditions: not given
# Outline: (§1)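 MDCK cells, subconfluent, received influenza A or B virus together with serial compound dilutions. Incubated 3–6 days at 35 °C.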
row,Structure (SMILES),EC50 [µg/mL]
1,O=C(N/N=C1\SCC(=O)N1CCc1ccccc1)c1[nH]c2ccc(F)cc2c1-c1ccccc1,> 100
2,O=C(NNC(=S)NCc1ccccc1)c1[nH]c2ccc(F)cc2c1-c1ccccc1,> 100
3,CCN1C(=O)CS/C1=N\NC(=O)c1[nH]c2ccc(F)cc2c1-c1ccccc1,> 100

# System: Felid alphaherpesvirus 1
# Assay: Antiviral activity against Feline herpesvirus infected in cat CRFK cells assessed as reduction in virus-induced cytopathic effect incubated for 3 to 6 days by light microscopic analysis
# Type: functional, organism-based
# Conditions: Felid alphaherpesvirus 1, CRFK
row,Structure (SMILES),EC50 [µg/mL]
1,O=C(N/N=C1\SCC(=O)N1CCc1ccccc1)c1[nH]c2ccc(F)cc2c1-c1ccccc1,> 100
2,O=C(NNC(=S)NCc1ccccc1)c1[nH]c2ccc(F)cc2c1-c1ccccc1,> 100
3,CCN1C(=O)CS/C1=N\NC(=O)c1[nH]c2ccc(F)cc2c1-c1ccccc1,> 100

# System: Vesicular stomatitis virus
# Assay: Antiviral activity against Vesicular stomatitis virus infected in human HeLa cells assessed as reduction in virus-induced cytopathic effect incubated for 3 to 6 days by light microscopic analysis
# Type: functional, organism-based
# Conditions: not given
# Outline: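 CPE reduction assay: virus and serial compound dilutions added together to subconfluent HeLa (vesicular stomatitis, Coxsackie B4, respiratory syncytial) or Vero (Coxsackie B4, Sindbis, Punta Toro) cultures. Incubated 3–6 days at 37 °C. Mean ± SEM of three independent tests.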
row,Structure (SMILES),EC50 [µg/mL]
1,O=C(N/N=C1\SCC(=O)N1CCc1ccccc1)c1[nH]c2ccc(F)cc2c1-c1ccccc1,> 100
2,O=C(NNC(=S)NCc1ccccc1)c1[nH]c2ccc(F)cc2c1-c1ccccc1,> 100
3,CCN1C(=O)CS/C1=N\NC(=O)c1[nH]c2ccc(F)cc2c1-c1ccccc1,> 100

# System: Coxsackievirus B4
# Assay: Antiviral activity against Human coxsackievirus B4 infected in African green monkey Vero cells assessed as reduction in virus-induced cytopathic effect incubated for 3 to 6 days by light microscopic analysis
# Type: functional, organism-based
# Conditions: Enterovirus B
# Outline: (§2)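 CPE reduction assay: virus and serial compound dilutions added together to subconfluent HeLa (vesicular stomatitis, Coxsackie B4, respiratory syncytial) or Vero (Coxsackie B4, Sindbis, Punta Toro) cultures. Incubated 3–6 days at 37 °C. […] Mean ± SEM of three independent tests.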
row,Structure (SMILES),EC50 [µg/mL]
1,O=C(N/N=C1\SCC(=O)N1CCc1ccccc1)c1[nH]c2ccc(F)cc2c1-c1ccccc1,> 100
2,O=C(NNC(=S)NCc1ccccc1)c1[nH]c2ccc(F)cc2c1-c1ccccc1,> 100
3,CCN1C(=O)CS/C1=N\NC(=O)c1[nH]c2ccc(F)cc2c1-c1ccccc1,> 100

# System: Human alphaherpesvirus 2
# Assay: Antiviral activity against Herpes simplex virus 2 infected in human HEL cells assessed as reduction in virus-induced cytopathic effect incubated for 3 to 6 days by light microscopic analysis
# Type: functional, cell-based
# Conditions: Human alphaherpesvirus 2, HEL
row,Structure (SMILES),EC50 [µg/mL]
1,O=C(N/N=C1\SCC(=O)N1CCc1ccccc1)c1[nH]c2ccc(F)cc2c1-c1ccccc1,> 100
2,O=C(NNC(=S)NCc1ccccc1)c1[nH]c2ccc(F)cc2c1-c1ccccc1,> 100
3,CCN1C(=O)CS/C1=N\NC(=O)c1[nH]c2ccc(F)cc2c1-c1ccccc1,> 100

# System: Feline coronavirus
# Assay: Antiviral activity against Feline coronavirus infected in cat CRFK cells assessed as reduction in virus-induced cytopathic effect incubated for 3 to 6 days by light microscopic analysis
# Type: functional, organism-based
# Conditions: Alphacoronavirus 1, CRFK
row,Structure (SMILES),EC50 [µg/mL]
1,O=C(N/N=C1\SCC(=O)N1CCc1ccccc1)c1[nH]c2ccc(F)cc2c1-c1ccccc1,> 100
2,O=C(NNC(=S)NCc1ccccc1)c1[nH]c2ccc(F)cc2c1-c1ccccc1,> 100
3,CCN1C(=O)CS/C1=N\NC(=O)c1[nH]c2ccc(F)cc2c1-c1ccccc1,> 100

# System: MT4
# Assay: Cytotoxicity against human MT4 cells assessed as reduction in cell viability incubated for 3 to 6 days by MTS assay
# Type: cell-based
# Conditions: time 3-6 day
# Outline: (§3)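 CRFK or MT4 cells were exposed to serial compound dilutions alongside the antiviral assays for 3–6 days at 37 °C.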
row,Structure (SMILES),CC50
1,O=C(N/N=C1\SCC(=O)N1CCc1ccccc1)c1[nH]c2ccc(F)cc2c1-c1ccccc1,>= 108 ug ml-1
2,O=C(NNC(=S)NCc1ccccc1)c1[nH]c2ccc(F)cc2c1-c1ccccc1,11 µg/mL
3,CCN1C(=O)CS/C1=N\NC(=O)c1[nH]c2ccc(F)cc2c1-c1ccccc1,> 125 µg/mL

# System: Influenza A virus
# Assay: Antiviral activity against influenza A virus infected in dog MDCK cells assessed as reduction in virus-induced cytopathic effect incubated for 3 to 6 days by light microscopic analysis
# Type: functional, organism-based
# Conditions: Influenza A virus, MDCK
# Outline: as §1
row,Structure (SMILES),EC50 [µg/mL]
1,O=C(N/N=C1\SCC(=O)N1CCc1ccccc1)c1[nH]c2ccc(F)cc2c1-c1ccccc1,> 100
2,O=C(NNC(=S)NCc1ccccc1)c1[nH]c2ccc(F)cc2c1-c1ccccc1,> 100
3,CCN1C(=O)CS/C1=N\NC(=O)c1[nH]c2ccc(F)cc2c1-c1ccccc1,> 100

# System: Human immunodeficiency virus 1
# Assay: Antiviral activity against Human immunodeficiency virus 1 infected in human MT4 cells assessed as reduction in virus-induced cytopathic effect incubated for 3 to 6 days by light microscopic analysis
# Type: functional, organism-based
# Conditions: Human immunodeficiency virus 1, MT4
row,Structure (SMILES),EC50 [µg/mL]
1,O=C(N/N=C1\SCC(=O)N1CCc1ccccc1)c1[nH]c2ccc(F)cc2c1-c1ccccc1,> 100
2,O=C(NNC(=S)NCc1ccccc1)c1[nH]c2ccc(F)cc2c1-c1ccccc1,> 100
3,CCN1C(=O)CS/C1=N\NC(=O)c1[nH]c2ccc(F)cc2c1-c1ccccc1,> 100

# System: Human respirovirus 3
# Assay: Antiviral activity against Human parainfluenza virus 3 infected in African green monkey Vero cells assessed as reduction in virus-induced cytopathic effect incubated for 3 to 6 days by light microscopic analysis
# Type: functional, organism-based
# Conditions: Human respirovirus 3, Vero
row,Structure (SMILES),EC50 [µg/mL]
1,O=C(N/N=C1\SCC(=O)N1CCc1ccccc1)c1[nH]c2ccc(F)cc2c1-c1ccccc1,> 100
2,O=C(NNC(=S)NCc1ccccc1)c1[nH]c2ccc(F)cc2c1-c1ccccc1,> 100
3,CCN1C(=O)CS/C1=N\NC(=O)c1[nH]c2ccc(F)cc2c1-c1ccccc1,> 100

# System: Coxsackievirus B4
# Assay: Antiviral activity against Human coxsackievirus B4 infected in human HeLa cells assessed as reduction in virus-induced cytopathic effect incubated for 3 to 6 days by light microscopic analysis
# Type: functional, organism-based
# Conditions: Enterovirus B
# Outline: as §2
row,Structure (SMILES),EC50 [µg/mL]
1,O=C(N/N=C1\SCC(=O)N1CCc1ccccc1)c1[nH]c2ccc(F)cc2c1-c1ccccc1,> 100
2,O=C(NNC(=S)NCc1ccccc1)c1[nH]c2ccc(F)cc2c1-c1ccccc1,> 100
3,CCN1C(=O)CS/C1=N\NC(=O)c1[nH]c2ccc(F)cc2c1-c1ccccc1,> 100

# System: Punta Toro virus
# Assay: Antiviral activity against Punta Toro virus infected in African green monkey Vero cells assessed as reduction in virus-induced cytopathic effect incubated for 3 to 6 days by light microscopic analysis
# Type: functional, organism-based
# Conditions: not given
# Outline: as §2
row,Structure (SMILES),EC50 [µg/mL]
1,O=C(N/N=C1\SCC(=O)N1CCc1ccccc1)c1[nH]c2ccc(F)cc2c1-c1ccccc1,> 100
2,O=C(NNC(=S)NCc1ccccc1)c1[nH]c2ccc(F)cc2c1-c1ccccc1,> 100
3,CCN1C(=O)CS/C1=N\NC(=O)c1[nH]c2ccc(F)cc2c1-c1ccccc1,> 100

# System: Vaccinia virus
# Assay: Antiviral activity against Vaccinia virus infected in human HEL cells assessed as reduction in virus-induced cytopathic effect incubated for 3 to 6 days by light microscopic analysis
# Type: functional, organism-based
# Conditions: Orthopoxvirus vaccinia
row,Structure (SMILES),EC50 [µg/mL]
1,O=C(N/N=C1\SCC(=O)N1CCc1ccccc1)c1[nH]c2ccc(F)cc2c1-c1ccccc1,> 100
2,O=C(NNC(=S)NCc1ccccc1)c1[nH]c2ccc(F)cc2c1-c1ccccc1,> 100
3,CCN1C(=O)CS/C1=N\NC(=O)c1[nH]c2ccc(F)cc2c1-c1ccccc1,> 100

# System: not listed separately
# Assay: Cytotoxicity against African green monkey Vero cells assessed as changes in cell morphology incubated for 3 to 6 days by light microscopy
# Type: cell-based
# Conditions: chlorocebus sabaeus, time 3-6 day
# Outline: (§4)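 Uninfected subconfluent cells (Vero or HeLa, as named) exposed to serial compound dilutions in parallel with the CPE assays, 37 °C, 3–6 days. Cell morphology examined by light microscopy; MCC = minimal concentration causing microscopically detectable changes in morphology.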
row,Structure (SMILES),MCC [µg/mL]
1,O=C(N/N=C1\SCC(=O)N1CCc1ccccc1)c1[nH]c2ccc(F)cc2c1-c1ccccc1,10
2,O=C(NNC(=S)NCc1ccccc1)c1[nH]c2ccc(F)cc2c1-c1ccccc1,10
3,CCN1C(=O)CS/C1=N\NC(=O)c1[nH]c2ccc(F)cc2c1-c1ccccc1,20

# System: Respiratory syncytial virus
# Assay: Antiviral activity against Respiratory syncytial virus infected in human HeLa cells assessed as reduction in virus-induced cytopathic effect incubated for 3 to 6 days by light microscopic analysis
# Type: functional, organism-based
# Conditions: not given
# Outline: as §2
row,Structure (SMILES),EC50 [µg/mL]
1,O=C(N/N=C1\SCC(=O)N1CCc1ccccc1)c1[nH]c2ccc(F)cc2c1-c1ccccc1,> 100
2,O=C(NNC(=S)NCc1ccccc1)c1[nH]c2ccc(F)cc2c1-c1ccccc1,> 100
3,CCN1C(=O)CS/C1=N\NC(=O)c1[nH]c2ccc(F)cc2c1-c1ccccc1,> 100

# System: Human immunodeficiency virus 2
# Assay: Antiviral activity against Human immunodeficiency virus 2 infected in human MT4 cells assessed as reduction in virus-induced cytopathic effect incubated for 3 to 6 days by light microscopic analysis
# Type: functional, organism-based
# Conditions: Human immunodeficiency virus 2, MT4
row,Structure (SMILES),EC50 [µg/mL]
1,O=C(N/N=C1\SCC(=O)N1CCc1ccccc1)c1[nH]c2ccc(F)cc2c1-c1ccccc1,> 100
2,O=C(NNC(=S)NCc1ccccc1)c1[nH]c2ccc(F)cc2c1-c1ccccc1,> 100
3,CCN1C(=O)CS/C1=N\NC(=O)c1[nH]c2ccc(F)cc2c1-c1ccccc1,> 100

# System: not listed separately
# Assay: Cytotoxicity against human HEL cells assessed as changes in cell morphology incubated for 3 to 6 days by light microscopy
# Type: cell-based
# Conditions: time 3-6 day
# Outline: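 Human embryonic lung fibroblasts incubated with serial compound dilutions alongside the antiviral assays, 37 °C, 3–6 days. Morphology inspected by light microscopy; minimal cytotoxic concentration taken as lowest concentration giving minimal morphological change.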
row,Structure (SMILES),MCC [µg/mL]
1,O=C(N/N=C1\SCC(=O)N1CCc1ccccc1)c1[nH]c2ccc(F)cc2c1-c1ccccc1,> 10
2,O=C(NNC(=S)NCc1ccccc1)c1[nH]c2ccc(F)cc2c1-c1ccccc1,> 10
3,CCN1C(=O)CS/C1=N\NC(=O)c1[nH]c2ccc(F)cc2c1-c1ccccc1,> 100

# System: Sindbis virus
# Assay: Antiviral activity against Sindbis virus infected in African green monkey Vero cells assessed as reduction in virus-induced cytopathic effect incubated for 3 to 6 days by light microscopic analysis
# Type: functional, organism-based
# Conditions: not given
# Outline: as §2
row,Structure (SMILES),EC50 [µg/mL]
1,O=C(N/N=C1\SCC(=O)N1CCc1ccccc1)c1[nH]c2ccc(F)cc2c1-c1ccccc1,> 100
2,O=C(NNC(=S)NCc1ccccc1)c1[nH]c2ccc(F)cc2c1-c1ccccc1,> 100
3,CCN1C(=O)CS/C1=N\NC(=O)c1[nH]c2ccc(F)cc2c1-c1ccccc1,> 100

# System: Human alphaherpesvirus 1
# Assay: Antiviral activity against Herpes simplex virus 1 infected in human HEL cells assessed as reduction in virus-induced cytopathic effect incubated for 3 to 6 days by light microscopic analysis
# Type: functional, cell-based
# Conditions: Human alphaherpesvirus 1, HEL
row,Structure (SMILES),EC50 [µg/mL]
1,O=C(N/N=C1\SCC(=O)N1CCc1ccccc1)c1[nH]c2ccc(F)cc2c1-c1ccccc1,> 100
2,O=C(NNC(=S)NCc1ccccc1)c1[nH]c2ccc(F)cc2c1-c1ccccc1,> 100
3,CCN1C(=O)CS/C1=N\NC(=O)c1[nH]c2ccc(F)cc2c1-c1ccccc1,> 100

# System: Mammalian orthoreovirus 1
# Assay: Antiviral activity against Mammalian orthoreovirus 1 infected in African green monkey Vero cells assessed as reduction in virus-induced cytopathic effect incubated for 3 to 6 days by light microscopic analysis
# Type: functional, organism-based
# Conditions: Mammalian orthoreovirus 1, Vero
row,Structure (SMILES),EC50 [µg/mL]
1,O=C(N/N=C1\SCC(=O)N1CCc1ccccc1)c1[nH]c2ccc(F)cc2c1-c1ccccc1,> 100
2,O=C(NNC(=S)NCc1ccccc1)c1[nH]c2ccc(F)cc2c1-c1ccccc1,> 100
3,CCN1C(=O)CS/C1=N\NC(=O)c1[nH]c2ccc(F)cc2c1-c1ccccc1,> 100

# System: not listed separately
# Assay: Cytotoxicity against cat CRFK cells assessed as reduction in cell viability incubated for 3 to 6 days by MTS assay
# Type: cell-based, Felis catus
# Conditions: crfk, time 3-6 day
# Outline: as §3
row,Structure (SMILES),CC50 [µg/mL]
1,O=C(N/N=C1\SCC(=O)N1CCc1ccccc1)c1[nH]c2ccc(F)cc2c1-c1ccccc1,17
2,O=C(NNC(=S)NCc1ccccc1)c1[nH]c2ccc(F)cc2c1-c1ccccc1,1.9
3,CCN1C(=O)CS/C1=N\NC(=O)c1[nH]c2ccc(F)cc2c1-c1ccccc1,> 100

# System: not listed separately
# Assay: Cytotoxicity against human HeLa cells assessed as changes in cell morphology incubated for 3 to 6 days by light microscopic analysis
# Type: cell-based
# Conditions: time 3-6 day
# Outline: as §4
row,Structure (SMILES),MCC [µg/mL]
1,O=C(NNC(=S)NCc1ccccc1)c1[nH]c2ccc(F)cc2c1-c1ccccc1,4

# From ChEMBL document CHEMBL4715693, “Synthesis and antiviral properties of novel indole-based thiosemicarbazides and 4-thiazolidinones” (Bioorg Med Chem, 2016)
